From ChEMBL document CHEMBL5335826, “Biochemical and Structural Studies of the Carminomycin 4-O-Methyltransferase DnrK” (J Nat Prod, 2024)

Legend:
[1] = substrate: Cc1cc(=O)oc2cc(O)ccc12; assay: Binding affinity to Streptomyces peucetius 4-O-methyltransferase DnrK assessed as catalytic constant
Procedure, shortened: (§1)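 N-His6-DnrK (10 μM), expressed in E. coli, was run in 50 mM Tris pH 8.0 at 37 °C with saturating AdoMet (1.6 mM). Acceptor was varied: carminomycin from 15 μM to […] as printed, or 4-methylumbelliferone from 150 μM to 10 mM. Methylated product was quantified by reversed-phase HPLC peak integration. Runs were in triplicate, and parameters came from Michaelis–Menten reciprocal plots.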

[2] = substrate: Cc1cc(=O)oc2cc(O)ccc12; assay: Binding affinity to Streptomyces peucetius 4-O-methyltransferase DnrK assessed as maximal activity; procedure, shortened: as §1

B1: Carminomycin 4-O-methyltransferase DnrK (Streptomyces peucetius), Q06528 (protein)
chain: MTAEPTVAARPQQIDALRTLIRLGSLHTPMVVRTAATLRLVDHILAGARTVKALAARTDTRPEALLRLIRHLVAIGLLEEDAPGEFVPTEVGELLADDHPAAQRAWHDLTQAVARADISFTRLPDAIRTGRPTYESIYGKPFYEDLAGRPDLRASFDSLLACDQDVAFDAPAAAYDWTNVRHVLDVGGGKGGFAAAIARRAPHVSATVLEMAGTVDTARSYLKDEGLSDRVDVVEGDFFEPLPRKADAIILSFVLLNWPDHDAVRILTRCAEALEPGGRILIHERDDLHENSFNEQFTELDLRMLVFLGGALRTREKWDGLAASAGLVVEEVRQLPSPTIPYDLSLLVLAPAATGA
kcat [1]: 0.0006 s⁻¹ | Km [2]: 1160 µM
